Assay [1] has as its target T1, Coagulation factor X (Homo sapiens, UniProt P00742). The experiment in a line: Inhibition of human factor 10a using S-2222 chromogenic substrate assessed as hydrolysis at 1.36 uM by microplate reader. Summed up: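 Purified human fXa with chromogenic substrate S-2222 and inhibitor in 0.05 M Tris-HCl pH 8.4 or 0.15 M NaCl; reaction started with enzyme. Hydrolysis read continuously at 405 nm, 37 °C. Percent inhibition at final inhibitor 1.36 µM, single run.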

Assay [2] concerns the target T1, Coagulation factor X. The experiment in a line: Inhibition of human factor 10a using S-2222 chromogenic substrate assessed as hydrolysis by microplate reader.
Another assay has as its system Mus musculus. Kind of assay: Anticoagulant activity in ICR mouse plasma assessed as prolongation of prothombin time at 100 mg/kg, po after 0.5 to 2 hrs relative to untreated control. Type of assay: functional. The method in brief: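 Male ICR mice (30–37 g) given compound dissolved or suspended in 0.5% methyl cellulose, 100 mg/kg by gastric tube. PT measured by coagulometer at 37 °C with thromboplastin; expressed as fold of vehicle-treated baseline; n = 3.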

Assay [3] relates to Plasma. Kind of assay: Anticoagulant activity in human plasma assessed as concentration required to double clotting time. The assay is classed as functional. The method in brief: (§1)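 Citrated plasma (human or mouse) spun at 3000 rpm for 10 min and stored at −40 °C. Clotting times read on a coagulometer at 37 °C; PT with thromboplastin, compared with a distilled water control. CT2 (concentration doubling clotting time) taken from each concentration–response curve; three determinations, mean reported.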

In assay [4] the test system is Plasma. Kind of assay: Anticoagulant activity in mouse plasma assessed as concentration required to prolong prothombin time. Type of assay: functional. Summed up: as §1
Another assay addresses Trypsin (Homo sapiens, UniProt P07477+P07478+P35030). The experiment in a line: Inhibition of human Trypsin using S-2222 chromogenic substrate assessed as hydrolysis by microplate reader.
The target in another assay is Prothrombin (Homo sapiens, UniProt P00734). The experiment in a line: Inhibition of human Thrombin using S-2238 chromogenic substrate assessed as hydrolysis by microplate reader.

Each structure is given as a SMILES string. Activity calls are given as the source filed them. The rule behind the calls is not given here.

The text below walks through data of ChEMBL document CHEMBL3352298, “Identification of potent orally active factor Xa inhibitors based on conjugation strategy and application of predictable fragment recommender system” (Bioorg Med Chem, 2015).

By inhibition is commonly meant the percentage by which the read-out fell short of the control. One may read the IC50 as the concentration needed to halve the response being measured.

T1 sequence (P00742 41-179 limits assumed): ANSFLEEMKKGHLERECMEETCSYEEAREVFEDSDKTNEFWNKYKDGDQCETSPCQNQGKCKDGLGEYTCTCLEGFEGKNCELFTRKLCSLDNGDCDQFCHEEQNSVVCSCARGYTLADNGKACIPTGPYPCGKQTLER
T1 sequence (P00742 235-488 limits assumed): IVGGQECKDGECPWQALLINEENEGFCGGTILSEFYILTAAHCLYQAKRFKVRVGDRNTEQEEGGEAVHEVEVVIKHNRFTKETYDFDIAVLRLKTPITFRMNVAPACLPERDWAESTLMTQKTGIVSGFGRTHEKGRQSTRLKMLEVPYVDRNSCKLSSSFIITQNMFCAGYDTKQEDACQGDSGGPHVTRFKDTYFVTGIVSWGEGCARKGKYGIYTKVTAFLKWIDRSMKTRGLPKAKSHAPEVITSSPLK

Regarding `Cc1cc(NC(=O)c2ccccc2NC(=O)c2ccc(N3CCCN(C)CC3)cc2)n[nH]1`, the inhibition entry at Coagulation factor X [1] is “inactive”.

For `CN1CCCN(c2ccc(C(=O)Nc3c(O)cccc3C(=O)Nc3ccc(Cl)cn3)cc2)CC1.Cl`, at Coagulation factor X [2], the IC50 is 16 nM. For the same molecule, in the assay with Mus musculus, the Ratio was 3.61.

`Cc1ccc(NC(=O)c2ccccc2NC(=O)c2ccc(N3CCCN(C)CC3)cc2)cc1`: the inhibition on Coagulation factor X [1] came to 94%.

With `CN1CCCN(c2ccc(C(=O)Nc3ccccc3C(=O)Nc3cccc(Cl)c3)cc2)CC1`, the inhibition on Coagulation factor X [1] worked out at 76%.

Regarding `CN1CCCN(c2ccc(C(=O)Nc3c(O)cccc3C(=O)Nc3ccc(Cl)cc3)cc2)CC1.Cl`, on Coagulation factor X [2], the 50% inhibitory concentration (IC50) was determined as 6.9 nM. In addition, the Ratio in the assay on Mus musculus is reported as 2.67.

Regarding `Cc1cccc(NC(=O)c2ccccc2NC(=O)c2ccc(N3CCCN(C)CC3)cc2)n1`, on Coagulation factor X [1], the inhibition amounted to 9%.

Turning to `COc1ccc(NC(=O)c2cccc(O)c2NC(=O)c2ccc(N3CCCN(C)CC3)cc2)nc1.Cl`, on Coagulation factor X [2], the IC50 was 220 nM. The Ratio in the assay on Mus musculus was determined as 2.03.

For `CC(C)c1ccc(NC(=O)c2ccccc2NC(=O)c2ccc(N3CCCN(C)CC3)cc2)cc1`, on Coagulation factor X [1], the inhibition came to 23%.

As to `Cc1ccc(NC(=O)c2ccccc2NC(=O)c2ccc(N3CCCN(C)CC3)cc2)nc1`, the inhibition on Coagulation factor X [1] came out at 73%.

On to `COc1cccc(NC(=O)c2ccccc2NC(=O)c2ccc(N3CCCN(C)CC3)cc2)c1`, for which, at Coagulation factor X [1], the inhibition is 40%.

For `Cc1ccc(NC(=O)c2cccc(O)c2NC(=O)c2ccc(N3CCCN(C)CC3)cc2)nc1.Cl`, the IC50 at Coagulation factor X [2] is 290 nM. Moreover, in the assay with Mus musculus, the Ratio is 2.13.

In the case of `CN1CCCN(c2ccc(C(=O)Nc3ccccc3C(=O)Nc3ccc(N(C)C)cc3)cc2)CC1`, the inhibition at Coagulation factor X [1] worked out at 24%.

Take `CN1CCCN(c2ccc(C(=O)Nc3ccccc3C(=O)Nc3ccc(Oc4ccccc4)cc3)cc2)CC1`: the inhibition at Coagulation factor X [1] was 22%.

In the case of `COc1ccc(NC(=O)c2ccccc2NC(=O)c2ccc(N3CCCN(C)CC3)cc2)cc1.Cl`, the inhibition at Coagulation factor X [1] stood at 85%. In the assay with Mus musculus, the Ratio was found to be 1.02.

`COc1ccc(NC(=O)c2cccc(O)c2NC(=O)c2ccc(N3CCCN(C)CC3)cc2)cc1.Cl`: the half-maximal inhibitory concentration (IC50) at Coagulation factor X [2] is 150 nM. Also, the Ratio with Mus musculus turned out to be 1.97.

`CN1CCCN(c2ccc(C(=O)Nc3ccccc3C(=O)Nc3ccc(OC(F)(F)F)cc3)cc2)CC1`: on Coagulation factor X [1], the inhibition was found to be 32%.

For the molecule `Cc1cccc(NC(=O)c2ccccc2NC(=O)c2ccc(N3CCCN(C)CC3)cc2)c1`, the inhibition on Coagulation factor X [1] came out at 88%.

As to `CN1CCCN(c2ccc(C(=O)Nc3ccccc3C(=O)Nc3ccc(Cl)cc3)cc2)CC1`, at Coagulation factor X [1], the inhibition turned out to be 100%.

For `CS(=O)(=O)c1ccccc1-c1ccc(NC(=O)c2cc(C(F)(F)F)nn2-c2cccc(CN)c2)c(F)c1.Cl`, the Activity with Plasma [3] is 0.67 µM; in the assay with Plasma [4], 0.7 µM.

For `COc1ccc(NC(=O)c2ccccc2NC(=O)c2ccc(N3CCCN(C)CC3)cc2)cc1Cl`, the inhibition on Coagulation factor X [1] was 39%.

As to `CCc1ccc(NC(=O)c2ccccc2NC(=O)c2ccc(N3CCCN(C)CC3)cc2)cc1`, the inhibition on Coagulation factor X [1] came out at 15%.

For `CN1CCCN(c2ccc(C(=O)Nc3ccccc3C(=O)Nc3ccccn3)cc2)CC1`, the inhibition at Coagulation factor X [1] stood at 38%.

Consider `COc1ccc(NC(=O)c2cc(Cl)cc(O)c2NC(=O)c2ccc(N3CCCN(C)CC3)cc2)cc1.Cl`, for which the IC50 on Coagulation factor X [2] turned out to be 68 nM. The Ratio in the assay on Mus musculus came to 3.91.

As to `CN1CCCN(c2ccc(C(=O)Nc3c(O[C@@H]4O[C@H](C(=O)O)[C@@H](O)[C@H](O)[C@H]4O)cc(Cl)cc3C(=O)Nc3ccc(Cl)cn3)cc2)CC1`, the Activity with Plasma [3] worked out at 0.27 µM; with Plasma [4], 0.28 µM. The IC50 is 1.5 nM on Coagulation factor X [2], above 100000 nM on Trypsin and above 100000 nM on Prothrombin.

With `CN1CCCN(c2ccc(C(=O)Nc3ccccc3C(=O)Nc3nc4ccccc4[nH]3)cc2)CC1`, on Coagulation factor X [1], the inhibition result is “inactive”.

Regarding `CN1CCCN(c2ccc(C(=O)Nc3ccccc3C(=O)Nc3ccc4ccccc4n3)cc2)CC1`, at Coagulation factor X [1], the inhibition entry is “inactive”.

On to `Cc1ccc(NC(=O)c2cccc(O)c2NC(=O)c2ccc(N3CCCN(C)CC3)cc2)cc1.Cl`, for which the IC50 on Coagulation factor X [2] is 68 nM. The Ratio in the assay with Mus musculus was 2.11.

As for `Cc1cc(NC(=O)c2ccccc2NC(=O)c2ccc(N3CCCN(C)CC3)cc2)sn1`, at Coagulation factor X [1], the inhibition result was “inactive”.

With `COc1ccc(NC(=O)c2ccc(C)c(O)c2NC(=O)c2ccc(N3CCCN(C)CC3)cc2)cc1.Cl`, the IC50 on Coagulation factor X [2] came out at 61 nM. In addition, the Ratio with Mus musculus was found to be 0.95.

Consider `COc1ccc(NC(=O)c2ccccc2NC(=O)c2ccc(N3CCCN(C)CC3)cc2)cn1`, for which the inhibition on Coagulation factor X [1] was 7%.

As to `CN1CCCN(c2ccc(C(=O)Nc3c(O)cc(Cl)cc3C(=O)Nc3ccc(Cl)cn3)cc2)CC1.Cl`, the IC50 on Coagulation factor X [2] was found to be 8.7 nM. The Ratio with Mus musculus is on record as 7.8.

For the molecule `Cc1ccnc(NC(=O)c2ccccc2NC(=O)c2ccc(N3CCCN(C)CC3)cc2)c1`, the inhibition on Coagulation factor X [1] was found to be 56%.

Consider `COc1ccc(NC(=O)c2cccc(O[C@@H]3O[C@H](C(=O)O)[C@@H](O)[C@H](O)[C@H]3O)c2NC(=O)c2ccc(N3CCCN(C)CC3)cc2)cc1`, for which the IC50 on Coagulation factor X [2] turned out to be 66 nM.

With `CN1CCCN(c2ccc(C(=O)Nc3ccc(Cl)cc3C(=O)Nc3ccc(Cl)cn3)cc2)CC1.Cl`, the IC50 on Coagulation factor X [2] was 3.6 nM. Besides, in the assay with Mus musculus, the Ratio is recorded as 1.21.

For the molecule `Cc1ccccc1NC(=O)c1ccccc1NC(=O)c1ccc(N2CCCN(C)CC2)cc1`, the inhibition at Coagulation factor X [1] was found to be 16%.

Take `CN1CCCN(c2ccc(C(=O)Nc3ccccc3C(=O)Nc3ccccc3Cl)cc2)CC1`: the inhibition at Coagulation factor X [1] stood at 11%.

For the molecule `COc1ccc(NC(=O)c2ccccc2NC(=O)c2ccc(N3CCCN(C)CC3)cc2)cc1OC`, the inhibition result on Coagulation factor X [1] was “inactive”.
